Most compounds without a hit are left out; they make up all but 12% or so of the library.
WT yeast gro inh = growth inhibition of WT yeast, mitochondrial fusion screen. mitochondrial fusion phenotypic screen, WT strain. inhibition, % at 10 µM. 190,000 compounds, 2.1% hits. AID 1362; in the data active = inhibition above about 58%; tested in S. cerevisiae
Cl transport mod = modulators of human KCC2 chloride dependent transport; AID 1456; Q9H2X9; 190,000 compounds, 2.2% hits; B-score of Tl+ flux slope (higher = more flux/activation; lower = inhibition) at 10 µM; KCC2 cells, thallium flux FluoZin-2 fluorescence;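 active = thallium flux slope and its plate-corrected score both differing from the plate sample mean at a set confidence after two filtering rounds, in either direction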;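 note: slope of fluorescence scaled to starting intensity during 10 to 20 s after thallium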
Diaph inh CS = diaphorase inhibition or chemical oxidation counter-screen; diaphorase resazurin-to-resorufin fluorescence, NADH, 16 min; bacterial (C. kluyveri) enzyme, not human; inhibition, % at 20 µM; 190,000 compounds, 0.69% hits;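 active = primary screen inhibition at 20 µM above a set limit, cut at about 50% in these data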
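Assay system: diaphorase enzyme from Clostridium kluyveri; Input: enzyme working solution with 0.14 U/mL diaphorase; Timing: 16 min at room temperature; Technique: resorufin fluorescence, excitation 544 nm, emission 590 nm; Benchmarks: positive control minus NADH, DMSO neutral control.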
Diaph act CS = diaphorase activation or chemical reduction counter-screen | Diaphorase/resazurin coupled assay, resorufin fluorescence, 16 min; hits give high values; 1 = vehicle wells, 0 = NADH-free wells | activation factor at 20 µM | 190,000 compounds, 0.005% hits;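 active = diaphorase activity raised at least twofold by the compound at 20 µM; inactive = activation factor below 2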
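Assay system: bacterial diaphorase enzyme (C. kluyveri) / Input: enzyme 0.07 U/mL final / Medium: 50 mM HEPES pH 7.4 with 4.542 mM MgCl2, 0.005% Tween 20 / Doses: single compound dose of 20 µM, 1% DMSO final / Incubation: 16 min enzyme reaction, ambient temperature / Signal: fluorescence, excitation 544 nm and emission 590 nm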
ROMK mod = modulators of human ROMK potassium channel; P48048; Tet-inducible ROMK, thallium flux fluorescence; actives lie on both sides; B-score at 10 µM; 130,000 compounds, 2% hits; AID 1918;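 active = signal ratio slope over the read window, or its plate-corrected B-score, at least 3 SD from the plate mean, either direction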;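 note: B-score of the F/F0 ratio slope over 7 to 12 s after thallium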
L major viab = Leishmania major promastigote growth inhibition | Leishmania major promastigotes, resazurin fluorescence viability | inhibition, % at 10 µM | 200,000 compounds, 9% hits; in the data active = inhibition above about 50%;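 note: promastigotes grown with compound for 44 hours at 28 °C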
A number is an active result.

Screening Cc1nn(-c2nnc(NCc3ccccc3)nn2)c(C)c1Br returned WT yeast gro inh inactive, Cl transport mod inactive, Diaph inh CS inactive, Diaph act CS inactive and L major viab 84.3.
Cc1ccc(O)c(-c2cc(-c3cccc(F)c3)n[nH]2)c1 was read as Diaph inh CS inactive, Diaph act CS inactive, ROMK mod inactive and L major viab 99.0.
CC(C)Oc1cccc(C(=O)C2CCCN(Cc3cnn(C(C)C)c3)C2)c1 (configuration not stated) was read as WT yeast gro inh inactive, Cl transport mod inactive, Diaph inh CS inactive, Diaph act CS inactive, ROMK mod inactive and L major viab 85.3.
For C=CCc1ccc(OCC(O)CN2CCC(Cc3ccccc3)CC2)c(OC)c1 (configuration not stated) the results were WT yeast gro inh inactive, Cl transport mod inactive, Diaph inh CS inactive, Diaph act CS inactive, ROMK mod inactive and L major viab 100.
`COc1cccc(C2(CSc3nnc(-c4cc(OC)c(OC)c(OC)c4)o3)OCCO2)c1` gave WT yeast gro inh inactive, Cl transport mod inactive, Diaph inh CS inactive, Diaph act CS inactive, ROMK mod inactive and L major viab inactive.
COC(=O)c1ccc(=O)n(Cc2ccco2)c1 was read as WT yeast gro inh inactive, Cl transport mod inactive, Diaph inh CS inactive, Diaph act CS inactive, ROMK mod inactive and L major viab inactive.
O=C1CCCC(=O)C1=C1SCCS1 was read as WT yeast gro inh inactive, Cl transport mod inactive, Diaph inh CS inactive, Diaph act CS inactive and L major viab inactive.
For COc1ccc(NC(=O)COC(=O)C2CCC(C(C)(C)C)CC2)c([N+](=O)[O-])c1 (configuration not stated) the results were WT yeast gro inh inactive, Cl transport mod inactive, Diaph inh CS inactive, Diaph act CS inactive, ROMK mod inactive and L major viab inactive.
For COc1ccc(/C=C2/CC/C(=C\c3ccc(OC)c(OC)c3OC)C2=O)c(OC)c1OC the results were WT yeast gro inh inactive, Cl transport mod inactive, Diaph inh CS inactive, Diaph act CS inactive, ROMK mod inactive and L major viab inactive.
Cc1c(Cl)cccc1Nc1nc(N)nc(CN2CCCCCC2)n1 was read as WT yeast gro inh inactive, Diaph inh CS inactive, Diaph act CS inactive, ROMK mod inactive and L major viab 81.
Screening c1ccc(-c2noc(-c3cccc4ccccc34)n2)cc1 returned WT yeast gro inh 67, Diaph inh CS inactive, Diaph act CS inactive, ROMK mod inactive and L major viab inactive.
Screening O=C(Nc1nnc(-c2ccccc2)o1)c1nc2ccccc2s1 returned WT yeast gro inh inactive and Cl transport mod inactive.
Screening CC1CN(S(=O)(=O)c2cccc(C(=O)OCc3cc(=O)oc4cc(O)ccc34)c2)CC(C)O1 (configuration not stated) returned WT yeast gro inh inactive, Diaph inh CS inactive, Diaph act CS inactive and L major viab 96.
Screening O=C(c1cc2sccc2n1Cc1ccc(F)cc1)N1CCN(c2nc3ccccc3s2)CC1 returned WT yeast gro inh inactive, Cl transport mod inactive, Diaph inh CS inactive, Diaph act CS inactive, ROMK mod inactive and L major viab 84.
`Cc1c(NC(=O)CSc2nc3ccccc3s2)c(=O)n(-c2ccccc2)n1C` gave WT yeast gro inh inactive, Cl transport mod inactive, Diaph inh CS inactive, Diaph act CS inactive, ROMK mod inactive and L major viab inactive.
Screening O=[N+]([O-])c1ccc(O)c(-c2nc(-c3ccccc3)c(-c3cccs3)[nH]2)c1 returned WT yeast gro inh 72, Cl transport mod inactive, Diaph inh CS inactive, Diaph act CS inactive and L major viab inactive.
CCCN1C2CCCC1CC(NC(=S)Nc1cc(C)ccc1C)C2 (configuration not stated) was read as WT yeast gro inh inactive, Cl transport mod inactive, Diaph inh CS inactive, Diaph act CS inactive and L major viab 90.
For CCOc1ccc(C(=O)NC(=S)Nc2ccc(NC(=O)CC)cc2)cc1[N+](=O)[O-] the results were WT yeast gro inh inactive, Cl transport mod inactive, Diaph inh CS inactive, Diaph act CS inactive, ROMK mod inactive and L major viab inactive.
For COc1cccc(/C=N/n2c(-c3cccs3)n[nH]c2=S)c1 the results were WT yeast gro inh inactive, Cl transport mod 23.5, Diaph inh CS inactive, Diaph act CS inactive and L major viab inactive.
`OCC1(CCc2ccccc2)CCN(Cc2c(F)ccc(F)c2F)CC1` gave WT yeast gro inh inactive, Cl transport mod inactive, ROMK mod inactive and L major viab inactive.
O=C(CCNc1cc(Cl)cc(Cl)c1)c1ccco1 was read as WT yeast gro inh inactive, Cl transport mod inactive, Diaph inh CS inactive, Diaph act CS inactive and L major viab inactive.
`C=CCn1c(NCc2ccccc2)nc2ccccc21` gave WT yeast gro inh inactive, Cl transport mod inactive, Diaph inh CS inactive, Diaph act CS inactive, ROMK mod inactive and L major viab inactive.
For O=C(Nc1ccc(Cl)c(Cl)c1)N1CC=CCC1 the results were WT yeast gro inh inactive, Cl transport mod inactive, Diaph inh CS inactive, Diaph act CS inactive, ROMK mod inactive and L major viab 85.
For COc1ccccc1NS(=O)(=O)c1cccc(C(=O)N/N=C/c2ccc(N3CCOCC3)cc2)c1 the results were WT yeast gro inh inactive, Cl transport mod inactive, Diaph inh CS inactive, Diaph act CS inactive and L major viab 52.
Screening COc1ccc(-c2cn3nc4c(nc3n2)CCCC4)cc1 returned WT yeast gro inh inactive, Diaph inh CS inactive, Diaph act CS inactive, ROMK mod -3.16 and L major viab inactive.
`O=C(NCCCN1CCOCC1)c1ccc(Br)cc1` gave WT yeast gro inh inactive, Diaph inh CS inactive, Diaph act CS inactive, ROMK mod inactive and L major viab 52.
For CCCC(c1nnnn1Cc1ccc(F)cc1)N1CCN(C)CC1 (configuration not stated) the results were WT yeast gro inh inactive, Cl transport mod inactive, Diaph inh CS inactive, Diaph act CS inactive, ROMK mod inactive and L major viab inactive.
`COC(=O)c1ccccc1NC(=S)N(Cc1ccc2c(c1)OCO2)Cc1cc2cc(OC)ccc2[nH]c1=O` gave WT yeast gro inh inactive, Cl transport mod inactive, Diaph inh CS inactive, Diaph act CS inactive and L major viab 55.5.
COc1ccc(CNC(=O)Cc2c(C(=O)O)[nH]c3ccccc23)cc1 was read as WT yeast gro inh inactive, Cl transport mod inactive, Diaph inh CS inactive, Diaph act CS inactive and L major viab inactive.
Screening O=c1[nH][nH]c(-c2ccccc2)c1C=Nc1ccccc1Cl returned WT yeast gro inh inactive, Cl transport mod inactive, Diaph inh CS inactive, Diaph act CS inactive and L major viab inactive.
